In ChEMBL document CHEMBL1150332, “Total synthesis of phenanthroindolizidine alkaloids (+/-)-antofine, (+/-)-deoxypergularinine, and their dehydro congeners and evaluation of their cytotoxic activity” (Bioorg Med Chem, 2008):
Values after ≈ are worked out from the molar mass of the structure shown. Active and inactive are the calls of the source. No cut-off for these calls is given here.

How the values were obtained:
Type in all cases: functional, cell-based
A549 = test: Cytotoxicity against human A549 cells after 72 hrs by sulforhodamine B assay; details: for EC50: A549, 72 h
Outline: (§1)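 SRB assay following NCI procedure; 72 h continuous exposure. Cells grown at 37 °C, 5% CO2, humidified, in RPMI-1640 with 25 mM HEPES, 2% (w/v) sodium bicarbonate, 10% (v/v) FBS, 100 µg/mL kanamycin. Compounds from DMSO stocks, final DMSO ≤1% (v/v). EC50 (µg/mL, 50% cell-number reduction) interpolated from dose-response; triplicate tests; doxorubicin positive control.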

MCF7 = test: Cytotoxicity against human MCF7 cells after 72 hrs by sulforhodamine B assay; details: for EC50: MCF7, 72 h; outline: as §1
KB = test: Cytotoxicity against human KB cells after 72 hrs by sulforhodamine B assay; outline: as §1
[1] = Cytotoxicity against human KB-VIN cells after 72 hrs by sulforhodamine B assay; details: KBVIN; outline: as §1

Compound | Activity (A549) | Activity (MCF7) | Activity (KB) | EC50 [1] | EC50 (MCF7) | EC50 (KB) | EC50 (A549)
COc1ccc2cc(/C=C/C(=O)O)c3cc(OC)c(OC)cc3c2c1 | inactive | inactive | inactive | 14.7 µg/mL (≈ 43.5 µM) | – | – | –
COc1ccc2c(c1)c1cc(OC)c(OC)cc1c1cc[nH]c(=O)c21 | inactive | inactive | inactive | 7.39 µg/mL (≈ 22 µM) | – | – | –
COc1ccc2cc(/C=C/C(=O)N=[N+]=[N-])c3cc(OC)c(OC)cc3c2c1 | inactive | – | – | 9.36 µg/mL (≈ 25.8 µM) | 8.29 µg/mL (≈ 22.8 µM) | 13.5 µg/mL (≈ 37.2 µM) | –
COc1ccc2c3c(c4cc(OC)c(OC)cc4c2c1)C(=O)N1CCCC1C3 (stereo not given) | – | – | – | 1.16 µg/mL (≈ 3.07 µM) | 2.14 µg/mL (≈ 5.67 µM) | 1.39 µg/mL (≈ 3.68 µM) | 1.15 µg/mL (≈ 3.05 µM)
COc1ccc2c3c(c4cc(OC)c(OC)cc4c2c1)CC1CCCN1C3 (racemic) [(+/-)-ANTOFINE] | – | – | – | 0.00083 µg/mL (≈ 0.00228 µM) | 0.0045 µg/mL (≈ 0.0124 µM) | 0.00043 µg/mL (≈ 0.00118 µM) | 0.00016 µg/mL (≈ 0.00044 µM)
COc1ccc2c3c(c4cc(OC)c(OC)cc4c2c1)CN1CCCC1C3 (racemic) [(+/-)-DEOXYTYLOPHORININE] | – | – | – | 0.016 µg/mL (≈ 0.044 µM) | 0.043 µg/mL (≈ 0.118 µM) | 0.023 µg/mL (≈ 0.0633 µM) | 0.011 µg/mL (≈ 0.0303 µM)
COc1ccc2c(c1)c1cc(OC)c(OC)cc1c1cc3[n+](cc21)CCC3.[Br-] [DEHYDROANTOFINE BROMIDE] | – | – | – | 5.14 µg/mL | 1.29 µg/mL | 5.37 µg/mL | 0.49 µg/mL
COc1ccc2c(c1)c1cc(OC)c(OC)cc1c1cc3[n+](cc21)CCC3.[Cl-] [DEHYDROANTOFINE CHLORIDE] | – | – | – | 0.33 µg/mL | 1.72 µg/mL | 0.93 µg/mL | 0.73 µg/mL
COc1ccc2c(c1)c1cc(OC)c(OC)cc1c1c[n+]3c(cc21)CCC3.[Br-] [DEOXYPERGULARININE BROMIDE] | – | – | – | 8.26 µg/mL | 1.18 µg/mL | 0.29 µg/mL | 0.32 µg/mL
COc1ccc2c(c1)c1cc(OC)c(OC)cc1c1c[n+]3c(cc21)CCC3.[Cl-] [DEOXYPERGULARININE CHLORIDE] | – | – | – | 5.66 µg/mL | 1.49 µg/mL | 0.95 µg/mL | 1.06 µg/mL
